Results on one compound are retold here after ChEMBL document CHEMBL3228024, “Prodrug analogues of the antitumor alkaloid camptothecin” (1979).

Holding throughout (format): functional
For assay [1], the system named is L1210. The experiment in a line: Antitumor activity against mouse L1210 cells allografted in mouse assessed as increase in mouse survival time at 1.4 mg/kg, iv for 4 to 9 days relative to control. The procedure, abridged: (§1)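 Run under NCI protocols 3LE21 (L1210) and 3PS31 (P388) in mice, six mice per test group. Drug was injected daily for 9 days, with 20–30 uninjected control animals. Mean or median survival time of the treated group was divided by that of controls and multiplied by 100, then reported as percentage increase in life span.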

Assay [2] deals with P388. In words: Antitumor activity against mouse P388 cells allografted in mouse assessed as increase in mouse survival time at 1.4 mg/kg, iv for 4 to 9 days relative to control. The procedure, abridged:
as §1

In assay [3] the test system is B16. The experiment in a line: Antitumor activity against mouse B16 cells allografted in mouse assessed as increase in mouse survival time at 43.5 mg/kg, iv for 4 to 9 days relative to control. The procedure, abridged: (§2)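 Run under NCI protocols 3B131 (B-16 melanocytic melanoma) and 3LL32 (Lewis lung carcinoma) in mice, ten mice per test group. Drug was injected every 4 days, with 20–30 uninjected control animals. Mean or median survival of treated mice over that of controls ×100 was reported as percentage increase in life span.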

In assay [4] the test system is B16. The experiment in a line: Antitumor activity against mouse B16 cells allografted in mouse assessed as increase in mouse survival time at 4.9 mg/kg, iv for 4 to 9 days relative to control. The procedure, abridged:
as §2

Assay [5] in a line: Cytotoxicity against human 9KB cells relative to camptothecin.
The subject of assay [6] is L1210. In words: Antitumor activity against mouse L1210 cells allografted in mouse assessed as increase in mouse survival time at 4.3 mg/kg, iv for 4 to 9 days relative to control. The procedure, abridged:
as §1

Assay [7] has as its system P388. In words: Cytotoxicity against mouse P388 cells relative to camptothecin.
For assay [8], the system named is L1210. The experiment in a line: Antitumor activity against mouse L1210 cells allografted in mouse assessed as increase in mouse survival time at 0.5 mg/kg, iv for 4 to 9 days relative to control. The procedure, abridged:
as §1

The test system of assay [9] is Lewis lung carcinoma cell line. In words: Antitumor activity against mouse LLC cells allografted in mouse assessed as increase in mouse survival time at 4 mg/kg, iv for 4 to 9 days relative to control. The procedure, abridged: as §2
Assay [10] can be described thus: Cytotoxicity against human 9KB cells.
For assay [11], the system named is P388. The experiment in a line: Antitumor activity against mouse P388 cells allografted in mouse assessed as increase in mouse survival time at 0.5 mg/kg, iv for 4 to 9 days relative to control. The procedure, abridged:
as §1

Assay [12] has as its system Lewis lung carcinoma cell line. In words: Antitumor activity against mouse LLC cells allografted in mouse assessed as increase in mouse survival time at 48 mg/kg, iv for 4 to 9 days relative to control. The procedure, abridged:
as §2

Assay [13] relates to P388. In words: Antitumor activity against mouse P388 cells allografted in mouse assessed as increase in mouse survival time at 4.3 mg/kg, iv for 4 to 9 days relative to control. The procedure, abridged:
as §1

The subject of assay [14] is Lewis lung carcinoma cell line. The experiment in a line: Antitumor activity against mouse LLC cells allografted in mouse assessed as increase in mouse survival time at 15.7 mg/kg, iv for 4 to 9 days relative to control. The procedure, abridged: as §2
Assay [15] has as its system P388. The experiment in a line: Cytotoxicity against mouse P388 cells. As to conditions: Mus musculus, P388; read-out: ED50 (the source's name).
In assay [16] the test system is P388. The experiment in a line: Antitumor activity against mouse P388 cells allografted in mouse assessed as increase in mouse survival time at 12.8 mg/kg, iv for 4 to 9 days relative to control. The procedure, abridged:
as §1

Assay [17] concerns L1210. In words: Antitumor activity against mouse L1210 cells allografted in mouse assessed as increase in mouse survival time at 12.8 mg/kg, iv for 4 to 9 days relative to control. The procedure, abridged:
as §1

Assay [18] relates to B16. In words: Antitumor activity against mouse B16 cells allografted in mouse assessed as increase in mouse survival time at 14.8 mg/kg, iv for 4 to 9 days relative to control. The procedure, abridged:
as §2

The structures appear in SMILES notation.

For orientation: T/C means the result in the treated group divided by that in the control group, in per cent.

Turning to `CC[C@@](O)(C(=O)NC(C)C)c1cc2n(c(=O)c1COC(C)=O)Cc1cc3ccccc3nc1-2`, the T/C with L1210 [1] is listed as 116%; in the assay on P388 [2] it was 126%; in the assay on B16 [3], 114%; in the assay with B16 [4], 100%; in the assay with L1210 [6], 147%; with L1210 [8] it was 110%. Besides, the T/C in assay [9] was determined as 147%; with P388 [11], 126%; in assay [12], 156%; with P388 [13] it was 173%; in assay [14] it was 166%; with P388 [16] it was 97%. In addition, the T/C in the assay with L1210 [17] and with B16 [18] was 105% in each case. Also, the Activity in assay [5] is recorded as 2.8%; with P388 [7], 0.08%. This compound also displayed an ED50 in assay [10] of 7.8 ×10⁻⁴ umol/ml. In addition, the EC50 with P388 [15] stood at 7.4 µM.
